Reference: ChEMBL document CHEMBL3739414, “Synthesis and biological evaluation of methylated scutellarein analogs based on metabolic mechanism of scutellarin in vivo” (Eur J Med Chem, 2015)
≈ marks a conversion by molar mass, not a printed value.

Columns and labels:
Plasma [1] = experiment: Antithrombotic activity in New Zealand white rabbit platelet-poor plasma assessed as increase of thrombin time at 100 uM after 3 mins (reference value: 20.25 +/- 1.02 seconds); format: functional, Oryctolagus cuniculus
In short: (§1)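 Citrated blood (3.8% citrate, 1:9) spun 3000 rpm for 10 min to give platelet-poor plasma. Compounds dissolved in 80% ethanol at 100 μM. Kit assays run on a coagulometer at 37 °C with 3 min incubations. TT: plasma, then thrombin plus sample. PT: plasma, then thromboplastin plus sample. APTT: sample, plasma and activator. FIB: plasma, FIB reagent and sample. Mean ± S.D., n = 4.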

Plasma [2] = experiment: Antithrombotic activity in New Zealand white rabbit platelet-poor plasma assessed as increase of prothrombin time at 100 uM after 3 mins (reference value: 4.99 +/- 0.18 seconds); format: functional, Oryctolagus cuniculus; in short: as §1
Plasma [3] = experiment: Antithrombotic activity in New Zealand white rabbit platelet-poor plasma assessed as increase of activated partial thromboplastin time at 100 uM after 3 mins (reference value: 30.58 +/- 1.55 seconds); format: functional, Oryctolagus cuniculus; in short: as §1
[4] = Antioxidant activity assessed as DPPH radical scavenging activity after 30 mins; format: physicochemical
In short: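 Sample in DMSO at 5–500 μM mixed 1:1 with 0.2 mM DPPH in ethanol; DMSO control. Reaction 30 min at 25 °C, absorbance at 517 nm. Scavenging % = [1 − (A1 − A2)/A0] × 100, with a no-DPPH sample blank. IC50 = concentration giving 50% loss of DPPH radical.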

[5] = Antioxidant activity in rat PC12 cells assessed as inhibition of H2O2-induced cytotoxicity at 50 uM after 4 hrs by MTT assay; format: functional; conditions: PC-12, 4 h
In short: (§2)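 PC12 cells seeded at 5×10^4 cells/ml and cultured 24 h at 37 °C, 5% CO2. The model group got 400 µM H2O2 for 1 h before drug at 25 or 50 µM; the control group got serum-free DMEM. Five wells per group. MTT 4 h at 37 °C, formazan dissolved in DMSO, absorbance read at 517 nm; inhibiting rate of H2O2 cytotoxicity calculated from absorbance.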

[6] = Antioxidant activity in rat PC12 cells assessed as inhibition of H2O2-induced cytotoxicity at 25 uM after 4 hrs by MTT assay; format: functional; conditions: PC-12, 4 h; in short: as §2
[7] = Aqueous solubility of the compound in water after 1 hr by UV-vis spectrophotometer analysis; format: physicochemical
In short: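 Standard curves from methanol solutions at 0.1–10 µg/ml, UV read at 334 nm. Compound (150 µg) dissolved in 10 ml water by ultrasound for 1 h at room temperature, left 30 min, centrifuged. Supernatant measured by UV scan and solubility read from the standard curve.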

[8] = N-octanol/0.1 M HCl partition coefficient, log P of the compound after 5 hrs by spectrophotometric analysis; format: physicochemical
In short: (§3)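 Shake-flask method. Stock (10 µg/ml) diluted into buffer (0.1 mol/L HCl, 0.15 mol/L NaCl or 0.15 mol/L NaHCO3) and mixed with an equal volume of mutually saturated n-octanol, protected from light. Vortexed 3 min, then shaken 5 h at 25 °C. Both phases read at 334 nm; logP = log([C]octanol/[C]aqueous).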

[9] = N-octanol/0.15 M NaCl partition coefficient, log P of the compound after 5 hrs by spectrophotometric analysis; format: physicochemical; in short: as §3
[10] = N-octanol/0.15 M NaHCO3 partition coefficient, log P of the compound after 5 hrs by spectrophotometric analysis; format: physicochemical; in short: as §3
Plasma [11] = experiment: Antithrombotic activity in New Zealand white rabbit platelet-poor plasma assessed as reduction of fibrinogen at 100 uM after 3 mins (reference value: 7.02+/- 0.16 g/L)

Row | Compound | IC50 [4] | solubility at 1 h [7] | logP at 5 h [8] | logP at 5 h [9] | logP at 5 h [10] | TT (Plasma [1]) | PT (Plasma [2]) | APTT (Plasma [3]) | inhibition at 50 µM [5] | inhibition at 25 µM [6] | Activity (Plasma [11])
1 | COc1ccc(-c2cc(=O)c3c(O)c(OC)c(OC)cc3o2)cc1 [SALVIGENIN] | 463 µM | 0.31 µg/mL (≈ 0.944 µM) | 2.64 | 2.55 | 2.27 | 29.03 s | 6.75 s | 36 s | 20.4% | 11.1% | 5.96 g/L
2 | O=C(O)[C@H]1O[C@@H](Oc2cc3oc(-c4ccc(O)cc4)cc(=O)c3c(O)c2O)[C@H](O)[C@@H](O)[C@@H]1O [SCUTELLARIN] | 27.9 µM |  | 0.592 | 0.365 | -0.0513 | 23.08 s | 6.28 s | 34.18 s | 79.2% | 53.1% | 6.13 g/L
3 | COc1ccc(-c2cc(=O)c3c(O)c(O)c(OC)cc3o2)cc1 [LADANEIN] | 159 µM | 3.2 µg/mL (≈ 10.2 µM) | 1.94 | 1.79 | 1.4 | 23.33 s | 6.93 s | 38.28 s | 74.3% | 48.2% | 5.94 g/L
4 | COc1cc2oc(-c3ccc(O)cc3)cc(=O)c2c(O)c1O | 30.2 µM | 4.56 µg/mL (≈ 15.2 µM) | 1.59 | 1.54 | 1.03 | 25.48 s | 6.55 s | 34.49 s | 82.3% | 56.2% | 5.74 g/L
5 | COc1ccc(-c2cc(=O)c3c(O)c(OC)c(O)cc3o2)cc1 [PECTOLINARIGENIN] | 170 µM | 1.36 µg/mL (≈ 4.33 µM) | 2.14 | 2.09 | 1.86 | 27.45 s | 6.53 s | 30.48 s | 68.1% | 44.2% | 5.92 g/L
6 | COc1c(O)cc2oc(-c3ccc(O)cc3)cc(=O)c2c1O [HISPIDULIN] | 23.7 µM | 4.27 µg/mL (≈ 14.2 µM) | 1.77 | 1.68 | 1.02 | 25.96 s | 6.25 s | 33.1 s | 88% | 62.4% | 5.38 g/L
7 | COc1cc2oc(-c3ccc(O)cc3)cc(=O)c2c(O)c1OC [CIRSIMARITIN] | 190 µM | 1.53 µg/mL (≈ 4.87 µM) | 2.19 | 2.14 | 1.81 | 25.1 s | 6.95 s | 39.42 s | 76.1% | 52.2% | 5.65 g/L

Further lines, with some results ahead:

Row | IC50 [4] | solubility at 1 h [7] | logP at 5 h [8] | logP at 5 h [9] | logP at 5 h [10] | Compound | TT (Plasma [1]) | PT (Plasma [2]) | APTT (Plasma [3]) | inhibition at 50 µM [5] | inhibition at 25 µM [6] | Activity (Plasma [11])
8 | 28.9 µM | 5.72 µg/mL (≈ 19 µM) | 1.55 | 1.47 | 0.892 | COc1c(O)c(O)cc2oc(-c3ccc(O)cc3)cc(=O)c12 | 22.6 s | 6.65 s | 30.53 s | 81.4% | 54.4% | 5.58 g/L
9 | 22.6 µM |  | 0.892 | 0.772 | 0.48 | O=c1cc(-c2ccc(O)cc2)oc2cc(O)c(O)c(O)c12 [SCUTELLAREIN] | 24.4 s | 5.93 s | 36.65 s | 91.2% | 64.6% | 6.84 g/L
10 | 25.3 µM | 6.31 µg/mL (≈ 21 µM) | 1.65 | 1.41 | 0.785 | COc1ccc(-c2cc(=O)c3c(O)c(O)c(O)cc3o2)cc1 | 24.98 s | 6.4 s | 31.53 s | 89.4% | 63.3% | 5.67 g/L
